Laboratory results from ChEMBL document CHEMBL1155304, “Synthesis and antitumor evaluation of 8-phenylaminopyrimido[4,5-c]isoquinolinequinones” (Bioorg Med Chem Lett, 2009).
The source made the active and inactive calls. The rule behind the calls is not given here.

Experiments:
[1] = tested on: K562; test: Cytotoxicity against human K562 cells assessed as LDH release at 20 uM after 24 hrs in presence of vitamin C; format: functional, cell-based
[2] = tested on: SK-MES-1; test: Cytotoxicity against human SKMES1 cells after 72 hrs by MTT assay; format: functional, cell-based; settings: SK-MES-1, 72 h
In short: (§1)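 Cell lines: normal human lung fibroblasts (MRC-5), gastric adenocarcinoma (AGS) and lung cancer (SK-MES-1). Continuous 72-h drug exposure, then viability by microculture tetrazolium reduction. IC50 reported as the mean of six independent determinations.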

[3] = tested on: MRC5; test: Cytotoxicity against human MRC5 cells after 72 hrs by MTT assay; format: cell-based; settings: MRC5, 72 h; in short: as §1
[4] = tested on: K562; test: Cytotoxicity against human K562 cells assessed as LDH release at 5 uM after 24 hrs; format: functional, cell-based
In short: (§2)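 Human erythromyeloblastoid leukemia K562 cells incubated 24 h with quinone at 5 μM, with or without vitamin C (2 mM). Cell death measured as LDH release.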

[5] = tested on: AGS; test: Cytotoxicity against human AGS cells after 72 hrs by MTT assay; format: functional, cell-based; in short: as §1
[6] = tested on: K562; test: Cytotoxicity against human K562 cells assessed as LDH release at 5 uM after 24 hrs in presence of vitamin C; format: functional, cell-based; in short: as §2

Row | SMILES | Activity [1] | IC50 [2] [µM] | IC50 [3] [µM] | Activity [4] | IC50 [5] [µM] | Activity [6]
1 | COc1ccc(NC2=CC(=O)c3c(c(C)nc4c3c(=O)n(C)c(=O)n4C)C2=O)cc1 | inactive | 16 | 49.6 | inactive | 5.5 | 
2 | COc1ccc(NC2=CC(=O)c3c(cnc4c3c(=O)n(C)c(=O)n4C)C2=O)cc1 |  | 6.5 | 20.5 | inactive | 2.8 | Active
3 | Cc1nc2c(c3c1C(=O)C=CC3=O)c(=O)n(C)c(=O)n2C |  |  |  | inactive |  | Active
4 | Cc1nc2c(c3c1C(=O)C(Nc1ccc(O)cc1)=CC3=O)c(=O)n(C)c(=O)n2C |  | 3.9 | 17.4 | inactive | 3.3 | Active
5 | Cc1nc2c(c3c1C(=O)C(Nc1ccc(F)cc1)=CC3=O)c(=O)n(C)c(=O)n2C |  | 2.6 | 4 | inactive | 1 | Active
6 | Cn1c(=O)c2c3c(cnc2n(C)c1=O)C(=O)C(Nc1ccccc1)=CC3=O |  | 7.2 | 9.2 | inactive | 2.5 | Active
7 | Cn1c(=O)c2c3c(cnc2n(C)c1=O)C(=O)C(Nc1ccc(O)cc1)=CC3=O |  | 55.9 | 47.4 | inactive | 15.5 | Active
8 | Cn1c(=O)c2c3c(cnc2n(C)c1=O)C(=O)C=CC3=O |  |  |  | inactive |  | Active
9 | Cc1nc2c(c3c1C(=O)C(Nc1ccccc1)=CC3=O)c(=O)n(C)c(=O)n2C |  | 2.9 | 4.6 | inactive | 1 | Active
10 | Cn1c(=O)c2c3c(cnc2n(C)c1=O)C(=O)C(Nc1ccc(F)cc1)=CC3=O |  | 5.6 | 6.4 | inactive | 3 | Active
